In ChEMBL document CHEMBL1155958, “Inhibition of oxidative metabolism of tocopherols with omega-N-heterocyclic derivatives of vitamin E” (Bioorg Med Chem, 2008):
Values belong to the compound of their own block, whether it stands above or below them. The source made the active and inactive calls. The rule behind the calls is not given here.

Experiments:
Cytochrome P450 4F2 [1] = biological target: T1, Cytochrome P450 4F2 (Homo sapiens, UniProt P78329); test: Inhibition of CYP4F2-mediated gamma-tocopherol metabolism in human HepG2/C3A cells preincubated for 4 hrs and continued for 48 hrs; format: cell-based; settings: for Activity: human, hepg2/c3a, 48 h
T1 sequence (P78329 whole entry): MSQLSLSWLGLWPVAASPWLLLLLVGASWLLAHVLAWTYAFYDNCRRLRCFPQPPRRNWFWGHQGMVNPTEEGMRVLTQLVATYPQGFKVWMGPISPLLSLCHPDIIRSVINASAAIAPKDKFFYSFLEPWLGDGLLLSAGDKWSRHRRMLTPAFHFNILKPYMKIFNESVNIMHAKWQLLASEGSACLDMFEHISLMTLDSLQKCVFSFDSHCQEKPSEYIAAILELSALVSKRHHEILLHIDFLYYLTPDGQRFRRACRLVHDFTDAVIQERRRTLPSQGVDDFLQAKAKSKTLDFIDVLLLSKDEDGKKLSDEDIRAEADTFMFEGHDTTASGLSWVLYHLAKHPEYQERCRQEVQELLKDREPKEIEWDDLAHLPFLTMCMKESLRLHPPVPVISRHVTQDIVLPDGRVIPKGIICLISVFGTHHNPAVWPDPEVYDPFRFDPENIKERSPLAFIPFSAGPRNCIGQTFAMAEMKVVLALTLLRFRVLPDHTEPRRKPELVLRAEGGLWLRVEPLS
Summary of the method: (§1)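 Confluent HepG2/C3A monolayers pre-incubated 4 hr with inhibitor (ethanol stock) or ethanol vehicle. Medium then replaced with fresh medium containing γ-tocopherol, 25 µM final, plus inhibitor again. After 48 hr, medium analysed by GC-MS for 3'- and 5'-carboxychromanols, with d9-α-CEHC internal standard. Results given as percent inhibition, means and standard deviation.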

CYP4F2 [2] = biological target: T2, CYP4F2 (Homo sapiens, UniProt P78329); test: Inhibition of CYP4F2-mediated gamma-tocopherol metabolism in human HepG2/C3A cells at 20 nM preincubated for 4 hrs and continued for 48 hrs; format: cell-based; settings: probe gamma-tocopherol; summary of the method: as §1
T2 sequence (P78329 whole entry): T1 sequence (P78329 whole entry)

Cytochrome P450 3A4 [3] = biological target: T3, Cytochrome P450 3A4 (Homo sapiens, UniProt P08684); test: Inhibition of CYP3A4 in human HepG2/C3A cells assessed as testosterone-6-hydroxylase activity; format: ADME, cell-based
Summary of the method: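 Confluent HepG2/C3A cultures pre-incubated 4 hr with inhibitor or ethanol control, then given 50 µM testosterone. After 48 hr, medium extracted with ethyl acetate and 6-hydroxytestosterone measured as its trimethylsilyl ether by GC-MS. Percent inhibition reported as means and standard deviation.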

CYP4F2 [4] = biological target: T2, CYP4F2; test: Inhibition of CYP4F2-mediated gamma-tocopherol metabolism in human HepG2/C3A cells at 1.0 uM preincubated for 4 hrs and continued for 48 hrs; format: cell-based; settings: probe gamma-tocopherol; summary of the method: as §1
Cytochrome P450 4F2 [5] = biological target: T1, Cytochrome P450 4F2; test: Inhibition of CYP4F2-mediated gamma-tocopherol metabolism in human HepG2/C3A cells at 1 uM preincubated for 6 hrs and continued for 24 hrs; format: cell-based
Summary of the method: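 Confluent HepG2/C3A monolayers exposed to 1 µM inhibitor for 6 hr. Then incubated 24 hr in medium with 25 µM γ-tocopherol, inhibitor not replaced. Medium carboxychromanol metabolites measured by GC-MS against d9-α-CEHC internal standard.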

Mus musculus [6] = test: Enrichment in delta-tocopherol in FVB/N mouse liver assessed as doubling in delta-tocopherol/alpha-tocopherol ratio at 500 mg/kg in delta-tocopherol rich diet for 10 days; format: functional, organism-based; design: dose 500 mg/kg
Mus musculus [7] = test: Enrichment in delta-tocopherol in FVB/N mouse bile assessed as tripling in delta-tocopherol/alpha-tocopherol ratio at 500 mg/kg in delta-tocopherol rich diet for 10 days; format: functional, organism-based; design: dose 500 mg/kg
Cytochrome P450 3A4 [8] = biological target: T3, Cytochrome P450 3A4; test: Inhibition of human recombinant CYP3A4 expressed in insect cell microsome assessed as testosterone-6-hydroxylase activity at 4 uM after 60 mins; format: ADME, microsomes; settings: recombinant enzyme, 1 h
Summary of the method: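 Insect-cell microsomes expressing only recombinant human CYP3A4 (20 pmol P450) incubated 60 min with 200 µM testosterone, 1 mM NADPH and 0.25% BSA in […], pH 7.4, with or without inhibitor. Reaction stopped with cold ethanol and extracted with hexane/MTBE (7:1). 6-OH-testosterone expressed as nmol per nmol membrane cholesterol.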

T3 sequence (P08684 whole entry): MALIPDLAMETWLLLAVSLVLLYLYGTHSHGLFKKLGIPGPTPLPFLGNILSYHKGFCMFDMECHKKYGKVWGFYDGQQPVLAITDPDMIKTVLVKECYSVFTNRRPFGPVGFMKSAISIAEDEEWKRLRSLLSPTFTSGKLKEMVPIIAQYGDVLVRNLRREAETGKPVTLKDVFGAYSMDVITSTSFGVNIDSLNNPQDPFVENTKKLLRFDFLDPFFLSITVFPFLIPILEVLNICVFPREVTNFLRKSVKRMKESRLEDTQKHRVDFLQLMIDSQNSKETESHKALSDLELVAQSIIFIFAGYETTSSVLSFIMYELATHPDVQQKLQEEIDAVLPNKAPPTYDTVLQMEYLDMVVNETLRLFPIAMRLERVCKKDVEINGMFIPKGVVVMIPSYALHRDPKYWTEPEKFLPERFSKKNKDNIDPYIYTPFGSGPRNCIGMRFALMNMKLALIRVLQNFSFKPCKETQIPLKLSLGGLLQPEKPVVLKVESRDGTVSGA

- Activity (Cytochrome P450 4F2 [1]): Not Active
Compound: Cc1c(C)c2c(c(C)c1O)CC[C@@](C)(CCCCCCCCCn1nc3ccccc3n1)O2

- inhibition at 48 h, 0.02 µM (CYP4F2 [2]): 42%
- Activity (Cytochrome P450 3A4 [3]): Active
Compound: Cc1c(C)c2c(c(C)c1O)CC[C@@](C)(CCCCCCCCCn1cncn1)O2

- Activity (Cytochrome P450 4F2 [1]): Not Active
Compound: Cc1c(C)c2c(c(C)c1O)CC[C@@](C)(CCCCCCCCCn1nnc3ccccc31)O2

- inhibition at 48 h, 1 µM (CYP4F2 [4]): 36%
- Activity (Cytochrome P450 3A4 [3]): Active
Compound: Cc1c(C)c2c(c(C)c1O)CC[C@@](C)(CCCCCCCCCn1ccnn1)O2

- Activity (Cytochrome P450 4F2 [1]): Not Active
Compound: Cc1c(C)c2c(c(C)c1O)CC[C@@](C)(CCCCCCCCCn1cnc3ccccc31)O2

- IC50 (Cytochrome P450 4F2 [1]; read-out: ED50 (the source's name)): 1 nM
- Activity (Cytochrome P450 4F2 [5]): Active
- Activity (Cytochrome P450 3A4 [3]): Active
- inhibition (INH) (Cytochrome P450 3A4 [8]): 90%
Compound: Cc1c(C)c2c(c(C)c1O)CC[C@@](C)(CCCCCCCCCn1ccnc1)O2
- Activity (Mus musculus [6]): Active
- Activity (Mus musculus [7]): Active
